The entries come from a sample that favours hits as a whole.
D1 allo mod: D1 dopamine receptor (human) allosteric modulation | 58,000 compounds, 5.9% hits | B-score at 10 µM | HEK293 D1, CRE-luciferase, dopamine EC30 potentiation; actives deviate in either direction | P21728 | AID 641;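 active = luminescence count or its row- and column-corrected plate score outside the 99.7% band of the plate's sample wells, on either side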
Target sequence (P21728 whole entry, looked up): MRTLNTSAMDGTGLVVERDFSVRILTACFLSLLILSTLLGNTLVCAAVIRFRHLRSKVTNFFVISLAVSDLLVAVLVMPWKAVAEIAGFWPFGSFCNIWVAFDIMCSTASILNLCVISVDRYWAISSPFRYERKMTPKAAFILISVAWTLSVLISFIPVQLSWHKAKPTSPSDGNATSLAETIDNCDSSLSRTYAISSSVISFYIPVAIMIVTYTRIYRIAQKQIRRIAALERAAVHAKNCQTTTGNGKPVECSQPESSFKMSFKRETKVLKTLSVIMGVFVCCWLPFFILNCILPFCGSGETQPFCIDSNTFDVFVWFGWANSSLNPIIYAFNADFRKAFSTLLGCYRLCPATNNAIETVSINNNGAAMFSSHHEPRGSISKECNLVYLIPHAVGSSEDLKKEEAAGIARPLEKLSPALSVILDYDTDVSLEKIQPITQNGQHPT
MMP-13 inhibitor: inhibitors of human MMP13; MMP-13 fTHP FRET cleavage, Mca fluorescence; inhibition, % at 4 µM; AID 570; 65,000 compounds, 0.07% hits;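 active = inhibition above the mean of compound-free control plate wells plus 3 SD, cut at about 14% in these data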;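 note: 0% = DMSO wells and 100% = wells with reference MMP-13 inhibitor after basal subtraction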
AP ELISA ortho: orthogonal test for alternative complement pathway inhibitors | inhibition, % at 5 µM | AID 1235 | Human serum alternative complement pathway, LPS-coated ELISA, C3 deposition; tested in compound mixtures | 62,000 compounds, 0.08% hits;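 active = inhibition above 30% in each of the two pooled mixtures holding the compound, so the lower value exceeds 30%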;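 note: 0% = serum in Mg-EGTA without compound and 100% = EDTA serum blank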
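Assay system: human serum alternative complement pathway, C3 deposition on LPS-coated wells; Dosing: 5 µM per compound in ten-compound mixtures; Detection: Anti-C3 ELISA, OD 450 nm; Buffer or medium: Mg2+-EGTA GVB++ buffer containing human serum at 1:15 dilution; Timing: 1 h at 37 °C; Replication: two different pools per compound.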
hDAT+cocaine: human DAT dopamine uptake with cocaine, either direction; LLC-PK1 hDAT cells, [14C]-dopamine uptake with cocaine IC80; actives deviate in either direction; 110,000 compounds, 1.3% hits; Q01959; B-score at 10 µM;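 active = Z score or B-score, a plate-position-corrected score, falls beyond the plate's 99.7% confidence bounds, in either direction; inactive = both scores lie inside the 99.7% bounds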;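 note: scored against the spread of the other compound wells on the same plate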
Candida biofilm: kills Candida albicans biofilms. C. albicans biofilm + clotrimazole, Alamar Blue. inhibition, % at 6 µM. 85,000 compounds, 0.14% hits;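 active = inhibition above 20%; inactive = inhibition below 20%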;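 note: preformed 24 hr biofilms exposed to compound for 48 hr; 0% = biofilm without compound and 100% = blank killed by clotrimazole plus chlorhexidine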
D1 PAM confirm: confirmation of human D1 dopamine receptor allosteric modulators | 2,200 compounds, 88% hits | luminescence at 10 µM | HEK293 D1 CRE-luciferase, dopamine EC30 potentiation; stronger effect = higher value | shares compounds with D1 allo mod;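 active = luminescence in either of two replicates above the same-plate mean plus 3 SD of the low-dose dopamine control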
D1 ag no DA: secondary test of D1 modulators: activity without dopamine. shares compounds with D1 allo mod. HEK293 D1 CRE-luciferase, luminescence, no dopamine; stronger effect = higher value. luminescence at 10 µM. 1,900 compounds, 0.8% hits. AID 646; in the data active = luminescence above about 3900
Isoprot counter: alters isoproterenol CRE-luciferase response in HEK293 cells. shares compounds with D1 allo mod. HEK293 D1 CRE-luciferase, isoproterenol EC30 counter-screen; stronger effect = higher value. luminescence at 10 µM. 2,200 compounds, 63% hits. AID 647;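 active = luminescence in either replicate above plate mean of wells with a partly effective reference agonist dose plus 3 SD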;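 note: isoproterenol raises cAMP through native beta-adrenoceptor Gs so signal bypasses D1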
The depositor's hits bear a star; i = inactive; . = not tested or not shown.

SMILES	D1 allo mod	MMP-13 inhibitor	AP ELISA ortho	hDAT+cocaine	Candida biofilm	D1 PAM confirm	D1 ag no DA	Isoprot counter
O=C1OCc2ccc(NC(=O)C3CCCCC3)cc21	7.5*	3	13	-0.55	2	7424	1748	2488
CC(=O)Nc1cc2c(cc1C(=O)c1ccc(C)cc1)OCCO2	6.2*	5	15	-0.36	-7	15264*	1428	3928*
CCn1c(-c2ccc(C)cc2)n[nH]c1=S	.	.	.	-0.15	5	.	.	.
Nc1cccc(-n2nncc2-c2ccc(Cl)cc2)c1	4.5	9	1	-0.91	-2	.	.	.
CCOC(=O)CNC(=O)c1sc2ncnc(N3CCc4ccccc4C3)c2c1C	.	.	.	0.67	4	.	.	.
CNC(=O)c1ccsc1NC(=O)c1ccc(Cl)s1	4.9*	-7	13	-0.16	0	16692*	1816	3356*
Cn1c(=O)[nH]c(=O)c2c1nc(N1CCCC1)n2CCCSc1nc2ccccc2o1	5.3*	-14	17	0.22	10	17352*	2232	6260*
COc1ccc(CN(C2CCCC2)S(=O)(=O)c2ccc(-n3cnnn3)c(OC)c2)cc1OC	6.1*	2	8	-0.46	.	9100*	1536	3488*
O=C(Cn1nc(Cc2cccnc2)c2ccccc2c1=O)NCc1ccc(F)cc1	.	.	.	-0.35	-3	.	.	.
C=CCNC(=O)c1c(CSc2ccc(Cl)cc2)noc1C(=O)NCc1ccccc1	.	.	.	0.99	.	.	.	.
CCCc1nc(SCC(=O)N2CCC(Cc3ccccc3)CC2)c2c(=O)n(C)c(=O)n(C)c2n1	-0.5	4	7	2.2	4	.	.	.
C=C1CC2C(=O)N(Cc3ccccc3)C(C(=O)OCC)(C(=O)OCC)C1N2C(=O)OC(C)(C)C (stereo unspecified)	.	.	.	0.014	.	.	.	.
CCOc1nc(C)ccc1-c1noc(-c2ccco2)n1	7.2*	2	5	-0.51	3	16212*	1800	4260*
COc1ccc(N2CCN(c3nc(NCCc4ccc(OC)c(OC)c4)nc(OC)n3)CC2)cc1	2.8*	-8	9	0.37	7	11472*	1500	3388*
COc1ccc2c(Cl)c(C(N)=O)sc2c1	7.3*	-1	16	-0.62	3	15304*	1792	3248*
C[C@@H](c1ncncc1F)[C@](O)(Cn1cncn1)c1ccc(F)cc1F	.	.	.	-0.091	.	.	.	.
CCc1ccc2[nH]c(=O)c(CN(Cc3ccccc3)C(=O)Nc3ccccc3OC)cc2c1	.	.	.	-0.64	5	.	.	.
COc1ccc(NC(=O)c2sc(SC)nc2N)cc1	15*	2	0	0.8	10	19600*	1536	4944*
COC(C[C@@H]1O[C@H]1C(=O)COCc1ccccc1)OC	.	.	.	-0.51	.	.	.	.
Cn1c(=O)c2c(nc(NCC3CCCO3)n2Cc2cccc(Br)c2)n(C)c1=O (stereo unspecified)	.	.	.	1.4	6	.	.	.
COC(C[C@@H]1O[C@H]1C(=O)[C@@H](C)OCc1ccccc1)OC	.	.	.	-0.15	.	.	.	.
OCC[C@H]1C[C@@H](O)[C@H](O)[C@]2(CCCCO2)O1	.	.	.	-0.17	.	.	.	.
COC(=O)c1cc(NC(=O)CCc2c(C)nc3ncnn3c2C)cc(C(=O)OC)c1	5.2*	2	20	0.42	11	5564	.	2420
CCn1nccc1C(=O)Nc1cc(Cl)ccc1Cl	2.3*	-5	4	0.22	8	7456*	1536	3260*
O=C(NC(Cc1ccccc1)C(=O)OCC(=O)N1CCc2ccccc21)c1ccco1 (stereo unspecified)	3.1*	3	-13	-0.032	8	5596	1648	2496
SMILES	D1 allo mod	MMP-13 inhibitor	AP ELISA ortho	hDAT+cocaine	Candida biofilm	D1 PAM confirm	D1 ag no DA	Isoprot counter
CCn1c(-c2ccsc2)nc2c1c(=O)[nH]c(=O)n2Cc1ccccc1	6.3*	-5	3	2.3	4	16576*	1684	3544*
COC(=O)c1ccccc1NC(=O)CN1CCN(C(=O)c2ccco2)CC1	3.2*	9	.	-0.045	9	8328	1732	3080
Cc1cc(/C=N/NC(=O)CC2(C)OCCO2)c(C)n1-c1cc(Cl)cc(Cl)c1	.	.	.	0.65	-5	.	.	.
Nc1c(S(=O)(=O)c2cccs2)c2nc3ccccc3nc2n1CC1CCCO1 (stereo unspecified)	5.9*	-358	8	-0.51	7	12068*	1576	3268*
Cc1ccc(C2CC(c3ccccc3C)n3nc(N)nc3N2)cc1 (stereo unspecified)	5.3*	-1	21	-0.74	-3	6604	1668	2776
CCc1cc2c(CN3CCN(CCO)CC3)cc(=O)oc2cc1O	-0.15	-288	2	1.6	6	.	.	.
N#Cc1nc(-c2ccco2)oc1NCc1ccco1	9.5*	-74	4	-1.3	3	13820*	1564	3364*
COc1ccc(-c2ccc(=O)[nH]n2)cc1	8.2*	-1	4	-0.13	.	10236*	1400	4044*
Cc1nnc(SCCn2c(N3CCCC(C)C3)nc3c2c(=O)[nH]c(=O)n3C)s1 (stereo unspecified)	4.1*	5	7	0.079	4	9916*	1740	2832
O=C(O)c1ccccc1SC1CC(=O)N(C2CCCCC2)C1=O (stereo unspecified)	3.9*	-1	9	-1	6	6536	1600	2392
O=c1c2ccccc2c2ccccc2c(=O)n1Cc1cccnc1	2.8*	2	7	-0.43	1	7060	1648	2352
COc1ccc(OCC2CNC(=O)O2)cc1 (stereo unspecified)	.	1	-2	.	10	.	.	.
CCS(=O)(=O)CCSc1nc2c(cc1C#N)CCCC2	5.5*	-2	2	1.4	4	19348*	1760	3564*
Cc1onc(-c2ccccc2Cl)c1C(=O)N1CCc2ccccc2C1	.	.	.	-0.11	6	.	.	.
CCOC(=O)c1ccc(N2CN=C3SCC(=O)N3C2)cc1	3.1*	1	21	0.74	4	5848*	1596	2552
O=c1cc(-c2ccccc2Cl)c2c([nH]1)CCC2	0.19	-15	5	-0.41	-1	.	.	.
CCCCSc1nc2sc3c(c2c(=O)[nH]1)CCC3	.	.	.	0.00019	5	.	.	.
CCc1nc2ccccc2c(C(=O)OC2CCOC2=O)c1C (stereo unspecified)	5.4*	-4	17	0.047	6	11292*	1608	4024*
CN(C)C=Nc1ncc2c3ccccc3n(Cc3ccccc3)c2c1C#N	-2.1	-5	3	0.58	7	.	.	.
CCN(CC)C(=O)CSc1nc2cccnc2n1-c1ccccc1OC	0.32	7	-4	-1.2	5	.	.	.

Screens as filed in PubChem.
